Active and inactive are the calls of the source. The rule behind the calls is not given here.
Organism: Rattus norvegicus
Assay: Selectivity ratio of Ki for rat cloned dopamine D2L receptor to Ki for rat cloned dopamine D3 receptor

| Compound | Ratio Ki |
| --- | --- |
| CCCN(CCN1CCN(C(=O)c2ccc3[nH]ccc3c2)CC1)C1CCc2nc(N)sc2C1 (racemic) | 303 |
| CCCN(CCN1CCN(c2ccc3[nH]ccc3c2)CC1)[C@H]1CCc2nc(N)sc2C1 | 17.8 |
| CCCN(CCN1CCN(c2ccc3[nH]ccc3c2)CC1)C1CCc2nc(N)sc2C1 (racemic) | 24.3 |
| CCCN(CCN1CCN(Cc2c[nH]c3ccccc23)CC1)C1CCc2c(O)cccc2C1 (configuration not stated) | 25.6 |
| CCCN(CCN1CCN(C(=O)c2c[nH]c3ccccc23)CC1)[C@H]1CCc2nc(N)sc2C1 | 828 |
| CCCN(CCN1CCN(Cc2ccc3[nH]ccc3c2)CC1)C1CCc2nc(N)sc2C1 (configuration not stated) | 16.4 |
| CCCN(CCN1CCN(c2ccc3[nH]ccc3c2)CC1)[C@@H]1CCc2nc(N)sc2C1 | 8.46 |
| CCCN(CCCN1CCN(C(=O)c2cc3ccccc3[nH]2)CC1)C1CCc2nc(N)sc2C1 (racemic) | 334 |
| CCCN(CCN1CCN(Cc2ccc3[nH]ccc3c2)CC1)C1CCc2c(O)cccc2C1 (configuration not stated) | 64.5 |
| CCCN(CCN1CCN(c2nccc3ccccc23)CC1)[C@H]1CCc2nc(N)sc2C1 | 121 |
| CCCN(CCN1CCN(Cc2cc3ccccc3[nH]2)CC1)C1CCc2c(O)cccc2C1 (configuration not stated) | 33.4 |
| CCCN(CCN1CCN(C(=O)c2ccc3[nH]ccc3c2)CC1)[C@@H]1CCc2nc(N)sc2C1 | 49.7 |
| CCCN(CCN1CCN(C(=O)c2c[nH]c3ccccc23)CC1)[C@@H]1CCc2nc(N)sc2C1 | 27.3 |
| CCCN(CCN1CCN(C(=O)c2c[nH]c3ccccc23)CC1)C1CCc2nc(N)sc2C1 (racemic) | 360 |
| CCCN(CCN1CCN(C(=O)c2ccc3[nH]ccc3c2)CC1)[C@H]1CCc2nc(N)sc2C1 | 736 |
| CCCN(CCN1CCN(c2ccc3[nH]ccc3c2)CC1)C1CCc2c(O)cccc2C1 (configuration not stated) | 7.3 |
| CCCN(CCN1CCN(C(=O)c2c[nH]c3ccc(O)cc23)CC1)C1CCc2nc(N)sc2C1 (configuration not stated) | 64.2 |

Tested on: Radical scavenging activity
Assay: Antioxidant activity assessed as DPPH radical scavenging activity
Type: functional
Outline: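 Methanolic compound solutions (20–250 µM) mixed 1:1 with 200 µM methanolic DPPH and shaken at 30 °C for 20 min. Absorbance read at 517 nm. Controls were DPPH plus methanol; methanol alone served as background. % scavenging = (A control − A sample)/A control × 100, giving IC50.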

| Compound | Activity | IC50 [nM] |
| --- | --- | --- |
| CCCN(CCN1CCN(C(=O)c2cc3ccccc3[nH]2)CC1)C1CCc2nc(N)sc2C1 (racemic) | Dose-dependent effect | – |
| CCCN(CCN1CCN(C(=O)c2ccc3[nH]ccc3c2)CC1)C1CCc2nc(N)sc2C1 (racemic) | Dose-dependent effect | – |
| CCCN(CCN1CCN(c2ccc3[nH]ccc3c2)CC1)C1CCc2nc(N)sc2C1 (racemic) | Dose-dependent effect | 14500 |
| CCCN(CCN1CCN(C(=O)c2c[nH]c3ccccc23)CC1)C1CCc2nc(N)sc2C1 (racemic) | Dose-dependent effect | – |
| O=C1O[C@H]([C@@H](O)CO)C(O)=C1O [ASCORBIC ACID] | Dose-dependent effect | 24900 |

Molecular target: D(3) dopamine receptor (Homo sapiens, UniProt P35462)
Sequence (P35462 whole entry): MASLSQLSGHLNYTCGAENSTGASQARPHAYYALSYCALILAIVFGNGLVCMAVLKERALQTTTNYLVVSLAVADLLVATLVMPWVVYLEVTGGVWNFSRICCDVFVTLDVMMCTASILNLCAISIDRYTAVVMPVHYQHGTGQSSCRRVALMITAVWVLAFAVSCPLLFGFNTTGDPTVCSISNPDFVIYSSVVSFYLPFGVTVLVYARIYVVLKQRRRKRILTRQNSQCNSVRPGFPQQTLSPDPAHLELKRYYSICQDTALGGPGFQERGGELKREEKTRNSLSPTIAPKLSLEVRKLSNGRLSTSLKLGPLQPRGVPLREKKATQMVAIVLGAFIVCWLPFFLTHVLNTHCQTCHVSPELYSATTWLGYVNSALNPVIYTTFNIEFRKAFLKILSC
Assay: Agonist activity at human cloned dopamine D3 receptor expressed in CHO cells by [35S]GTPgammaS binding assay
Type: functional, cell-based

| Compound | EC50 [nM] |
| --- | --- |
| CCCN(CCN1CCN(c2ccc3[nH]ccc3c2)CC1)[C@H]1CCc2nc(N)sc2C1 | 1.26 |
| CCCN(CCN1CCN(C(=O)c2c[nH]c3ccccc23)CC1)[C@H]1CCc2nc(N)sc2C1 | 0.87 |
| CCCN(CCN1CCN(c2nccc3ccccc23)CC1)[C@H]1CCc2nc(N)sc2C1 | 0.82 |
| CCCN(CCN1CCN(C(=O)c2ccc3[nH]ccc3c2)CC1)[C@H]1CCc2nc(N)sc2C1 | 0.56 |
| CCCN(CCN1CCN(C(=O)c2cc3ccccc3[nH]2)CC1)[C@H]1CCc2nc(N)sc2C1 | 0.26 |
| CCCN(CCN1CCN(c2ccc(-c3ccccc3)cc2)CC1)[C@H]1CCc2nc(N)sc2C1 | 1.51 |

Tested on: Rattus norvegicus
Assay: Reversal of reserpine-induced akinesia in Sprague-Dawley rat at 5 umol/kg, sc administered 18 hrs post reserpine challenge measured for 6 hrs
Type: functional, organism-based

| Compound | Activity |
| --- | --- |
| CCCN(CCN1CCN(c2ccc3[nH]ccc3c2)CC1)[C@H]1CCc2nc(N)sc2C1 | Active |
| CCCN(CCC)CCc1cccc2c1CC(=O)N2 | Active |

Molecular target: T1, D(2) dopamine receptor (Homo sapiens, UniProt P14416)
T1 sequence (P14416 whole entry): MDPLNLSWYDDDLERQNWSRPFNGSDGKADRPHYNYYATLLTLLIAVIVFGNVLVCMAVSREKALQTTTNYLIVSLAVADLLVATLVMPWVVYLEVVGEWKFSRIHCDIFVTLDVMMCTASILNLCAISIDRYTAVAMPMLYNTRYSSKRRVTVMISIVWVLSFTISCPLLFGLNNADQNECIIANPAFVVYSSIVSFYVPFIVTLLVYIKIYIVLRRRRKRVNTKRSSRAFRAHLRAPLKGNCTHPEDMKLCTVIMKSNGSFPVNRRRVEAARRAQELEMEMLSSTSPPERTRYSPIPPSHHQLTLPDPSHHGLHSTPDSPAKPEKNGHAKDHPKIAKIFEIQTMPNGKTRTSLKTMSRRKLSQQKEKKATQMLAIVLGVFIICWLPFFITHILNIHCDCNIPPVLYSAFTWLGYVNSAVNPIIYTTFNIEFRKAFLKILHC
Assay: Agonist activity at human cloned dopamine D2 receptor expressed in CHO cells by [35S]GTPgammaS binding assay relative to dopamine
Type: functional, cell-based

| Compound | Emax [%] |
| --- | --- |
| CCCN(CCN1CCN(c2ccc3[nH]ccc3c2)CC1)[C@H]1CCc2nc(N)sc2C1 | 107 |
| CCCN(CCN1CCN(C(=O)c2c[nH]c3ccccc23)CC1)[C@H]1CCc2nc(N)sc2C1 | 91.6 |
| CCCN(CCN1CCN(C(=O)c2ccc3[nH]ccc3c2)CC1)[C@H]1CCc2nc(N)sc2C1 | 107 |
| CCCN(CCN1CCN(C(=O)c2cc3ccccc3[nH]2)CC1)[C@H]1CCc2nc(N)sc2C1 | 101 |
| CCCN(CCN1CCN(c2ccc(-c3ccccc3)cc2)CC1)[C@H]1CCc2nc(N)sc2C1 | 104 |

Molecular target: D(3) dopamine receptor (Rattus norvegicus, UniProt P19020)
Sequence (P19020 whole entry): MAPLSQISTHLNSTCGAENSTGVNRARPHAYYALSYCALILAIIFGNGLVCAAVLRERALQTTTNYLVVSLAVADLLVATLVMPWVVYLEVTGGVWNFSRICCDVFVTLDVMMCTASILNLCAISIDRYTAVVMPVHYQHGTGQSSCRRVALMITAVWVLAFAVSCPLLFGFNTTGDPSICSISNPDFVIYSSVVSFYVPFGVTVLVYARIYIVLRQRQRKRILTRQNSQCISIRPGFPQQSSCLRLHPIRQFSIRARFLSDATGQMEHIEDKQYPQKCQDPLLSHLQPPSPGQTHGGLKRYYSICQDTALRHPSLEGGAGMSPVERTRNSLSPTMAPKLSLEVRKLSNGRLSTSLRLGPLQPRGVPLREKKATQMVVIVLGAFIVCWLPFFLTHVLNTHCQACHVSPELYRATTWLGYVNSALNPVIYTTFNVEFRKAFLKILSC
Assay: Displacement of [3H]spiroperidol from rat cloned dopamine D3 receptor expressed in HEK293 cells
Type: cell-based

| Compound | Ki [nM] |
| --- | --- |
| CCCN(CCN1CCN(C(=O)c2cc3ccccc3[nH]2)CC1)[C@@H]1CCc2nc(N)sc2C1 | 54.1 |
| CCCN(CCN1CCN(C(=O)c2cc3ccccc3[nH]2)CC1)C1CCc2nc(N)sc2C1 (racemic) | 4.59 |
| CCCN(CCN1CCN(C(=O)c2ccc3[nH]ccc3c2)CC1)C1CCc2nc(N)sc2C1 (racemic) | 4.1 |
| CCCN(CCN1CCN(c2ccc3[nH]ccc3c2)CC1)[C@H]1CCc2nc(N)sc2C1 | 2.19 |
| CCCN(CCN1CCN(c2ccc3[nH]ccc3c2)CC1)C1CCc2nc(N)sc2C1 (racemic) | 1.92 |
| CCCN(CCN1CCN(Cc2c[nH]c3ccccc23)CC1)C1CCc2c(O)cccc2C1 (configuration not stated) | 3.2 |
| CCCN(CCN1CCN(C(=O)c2c[nH]c3ccccc23)CC1)[C@H]1CCc2nc(N)sc2C1 | 1.09 |
| CCCN(CCN1CCN(Cc2ccc3[nH]ccc3c2)CC1)C1CCc2nc(N)sc2C1 (configuration not stated) | 8.07 |
| CCCN(CCN1CCN(c2ccc3[nH]ccc3c2)CC1)[C@@H]1CCc2nc(N)sc2C1 | 15.9 |
| CCCN(CCCN1CCN(C(=O)c2cc3ccccc3[nH]2)CC1)C1CCc2nc(N)sc2C1 (racemic) | 2.78 |
| CCCN(CCN1CCN(Cc2ccc3[nH]ccc3c2)CC1)C1CCc2c(O)cccc2C1 (configuration not stated) | 4.17 |
| CCCN(CCN1CCN(Cc2cc3ccccc3[nH]2)CC1)C1CCc2c(O)cccc2C1 (configuration not stated) | 5.48 |
| CCCN(CCN1CCN(C(=O)c2ccc3[nH]ccc3c2)CC1)[C@@H]1CCc2nc(N)sc2C1 | 52.8 |
| CCCN(CCN1CCN(C(=O)c2c[nH]c3ccccc23)CC1)[C@@H]1CCc2nc(N)sc2C1 | 48.2 |
| CCCN(CCN1CCN(C(=O)c2c[nH]c3ccccc23)CC1)C1CCc2nc(N)sc2C1 (racemic) | 4.17 |
| CCCN(CCN1CCN(C(=O)c2ccc3[nH]ccc3c2)CC1)[C@H]1CCc2nc(N)sc2C1 | 1.4 |
| CCCN(CCN1CCN(c2ccc3[nH]ccc3c2)CC1)C1CCc2c(O)cccc2C1 (configuration not stated) | 10.4 |
| CCCN(CCN1CCN(C(=O)c2cc3ccccc3[nH]2)CC1)[C@H]1CCc2nc(N)sc2C1 | 1.84 |
| CCCN(CCCCN1CCN(C(=O)c2cc3ccccc3[nH]2)CC1)C1CCc2nc(N)sc2C1 (racemic) | 1.74 |
| CCCN(CCN1CCN(C(=O)c2c[nH]c3ccc(O)cc23)CC1)C1CCc2nc(N)sc2C1 (configuration not stated) | 16.8 |

Molecular target: T1, D(2) dopamine receptor
Assay: Agonist activity at human cloned dopamine D2 receptor expressed in CHO cells by [35S]GTPgammaS binding assay
Type: functional, cell-based

| Compound | EC50 [nM] |
| --- | --- |
| CCCN(CCN1CCN(c2ccc3[nH]ccc3c2)CC1)[C@H]1CCc2nc(N)sc2C1 | 2.96 |
| CCCN(CCN1CCN(C(=O)c2c[nH]c3ccccc23)CC1)[C@H]1CCc2nc(N)sc2C1 | 86.4 |
| CCCN(CCN1CCN(C(=O)c2ccc3[nH]ccc3c2)CC1)[C@H]1CCc2nc(N)sc2C1 | 70.7 |
| CCCN(CCN1CCN(c2ccc(-c3ccccc3)cc2)CC1)[C@H]1CCc2nc(N)sc2C1 | 33.1 |

Molecular target: D(2) dopamine receptor (Rattus norvegicus, UniProt P61169)
Sequence (P61169 whole entry): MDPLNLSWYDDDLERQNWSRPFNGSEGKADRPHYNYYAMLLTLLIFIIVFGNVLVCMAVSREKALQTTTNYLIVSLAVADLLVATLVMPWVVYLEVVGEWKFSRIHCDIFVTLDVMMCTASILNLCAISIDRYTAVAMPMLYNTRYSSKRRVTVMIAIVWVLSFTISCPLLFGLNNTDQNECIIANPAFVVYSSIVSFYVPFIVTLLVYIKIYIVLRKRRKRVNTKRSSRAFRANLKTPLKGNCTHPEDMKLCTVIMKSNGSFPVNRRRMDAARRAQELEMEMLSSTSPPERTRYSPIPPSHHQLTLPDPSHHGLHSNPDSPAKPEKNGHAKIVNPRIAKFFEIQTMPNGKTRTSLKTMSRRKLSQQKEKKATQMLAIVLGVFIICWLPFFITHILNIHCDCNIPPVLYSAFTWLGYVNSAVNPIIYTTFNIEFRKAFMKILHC
Assay: Displacement of [3H]spiroperidol from rat cloned dopamine D2L receptor expressed in HEK293 cells
Type: cell-based

| Compound | Ki [nM] |
| --- | --- |
| CCCN(CCN1CCN(C(=O)c2cc3ccccc3[nH]2)CC1)[C@@H]1CCc2nc(N)sc2C1 | 2560 |
| CCCN(CCN1CCN(C(=O)c2cc3ccccc3[nH]2)CC1)C1CCc2nc(N)sc2C1 (racemic) | 852 |
| CCCN(CCN1CCN(C(=O)c2ccc3[nH]ccc3c2)CC1)C1CCc2nc(N)sc2C1 (racemic) | 1240 |
| CCCN(CCN1CCN(c2ccc3[nH]ccc3c2)CC1)[C@H]1CCc2nc(N)sc2C1 | 39 |
| CCCN(CCN1CCN(c2ccc3[nH]ccc3c2)CC1)C1CCc2nc(N)sc2C1 (racemic) | 46.7 |
| CCCN(CCN1CCN(Cc2c[nH]c3ccccc23)CC1)C1CCc2c(O)cccc2C1 (configuration not stated) | 82.1 |
| CCCN(CCN1CCN(C(=O)c2c[nH]c3ccccc23)CC1)[C@H]1CCc2nc(N)sc2C1 | 902 |
| CCCN(CCN1CCN(Cc2ccc3[nH]ccc3c2)CC1)C1CCc2nc(N)sc2C1 (configuration not stated) | 132 |
| CCCN(CCN1CCN(c2ccc3[nH]ccc3c2)CC1)[C@@H]1CCc2nc(N)sc2C1 | 134 |
| CCCN(CCCN1CCN(C(=O)c2cc3ccccc3[nH]2)CC1)C1CCc2nc(N)sc2C1 (racemic) | 928 |
| CCCN(CCN1CCN(Cc2ccc3[nH]ccc3c2)CC1)C1CCc2c(O)cccc2C1 (configuration not stated) | 269 |
| CCCN(CCN1CCN(Cc2cc3ccccc3[nH]2)CC1)C1CCc2c(O)cccc2C1 (configuration not stated) | 183 |
| CCCN(CCN1CCN(C(=O)c2ccc3[nH]ccc3c2)CC1)[C@@H]1CCc2nc(N)sc2C1 | 2630 |
| CCCN(CCN1CCN(C(=O)c2c[nH]c3ccccc23)CC1)[C@@H]1CCc2nc(N)sc2C1 | 1320 |
| CCCN(CCN1CCN(C(=O)c2c[nH]c3ccccc23)CC1)C1CCc2nc(N)sc2C1 (racemic) | 1500 |
| CCCN(CCN1CCN(C(=O)c2ccc3[nH]ccc3c2)CC1)[C@H]1CCc2nc(N)sc2C1 | 1030 |
| CCCN(CCN1CCN(c2ccc3[nH]ccc3c2)CC1)C1CCc2c(O)cccc2C1 (configuration not stated) | 76.4 |
| CCCN(CCN1CCN(C(=O)c2cc3ccccc3[nH]2)CC1)[C@H]1CCc2nc(N)sc2C1 | 1070 |
| CCCN(CCN1CCN(C(=O)c2c[nH]c3ccc(O)cc23)CC1)C1CCc2nc(N)sc2C1 (configuration not stated) | 1080 |

Tested on: Rattus norvegicus
Assay: Reversal of reserpine-induced akinesia in Sprague-Dawley rat at 10 umol/kg, sc administered 18 hrs post reserpine challenge measured for 6 hrs
Type: functional, organism-based

| Compound | Activity |
| --- | --- |
| CCCN(CCN1CCN(C(=O)c2ccc3[nH]ccc3c2)CC1)[C@H]1CCc2nc(N)sc2C1 | inactive |
| CCCN(CCN1CCN(C(=O)c2cc3ccccc3[nH]2)CC1)[C@H]1CCc2nc(N)sc2C1 | inactive |

Reference: ChEMBL document CHEMBL2151002 (J Med Chem, 2012)
